Screens deposited in PubChem BioAssay by Johns Hopkins Ion Channel Center.
A selection: hits, their analogues and other compounds. The true share with any hit is near 3.7%.
KCNQ1 block: inhibitors of human KCNQ1 channel, primary screen, cell-based, thallium flux, high-throughput. Potassium voltage-gated channel subfamily KQT member 1 (Homo sapiens), P51787. hit rate 1.3% among 310,000. B-score at 10 µM. CHO-K1 KCNQ1, FluxOR thallium flux fluorescence; active compounds read high;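 active means compounds whose thallium flux B-score, printed positive for inhibition, exceeds three library SD while starting fluorescence stays within three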;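 further: channel opened by potassium depolarization with thallium stimulus after 20 min compound exposure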
KCNK9 block: KCNK9 potassium channel inhibitors, primary screen, HEK293 cells, thallium flux | hit rate 1.2% among 310,000 | FluxOR thallium flux fluorescence; active compounds read low | B-score at 10 µM | Potassium channel subfamily K member 9 (Homo sapiens), Q9NPC2;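 active means ratio B-score over 3 SD below the library mean, with starting fluorescence within 5 SD of its mean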;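 further: negative B-score means less thallium flux so channel inhibition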
Target sequence (Q9NPC2 whole entry, looked up): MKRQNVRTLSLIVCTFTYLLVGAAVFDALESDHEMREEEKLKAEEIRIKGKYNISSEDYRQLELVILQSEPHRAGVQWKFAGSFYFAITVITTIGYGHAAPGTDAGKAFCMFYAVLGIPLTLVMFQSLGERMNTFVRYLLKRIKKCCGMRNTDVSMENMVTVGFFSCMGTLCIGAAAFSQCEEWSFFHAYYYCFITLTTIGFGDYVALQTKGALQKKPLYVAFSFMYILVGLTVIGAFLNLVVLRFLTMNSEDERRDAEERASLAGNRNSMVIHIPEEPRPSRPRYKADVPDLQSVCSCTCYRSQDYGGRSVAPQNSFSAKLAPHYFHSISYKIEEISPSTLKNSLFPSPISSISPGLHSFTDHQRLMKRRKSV
KCNK3 block: human KCNK3 channel inhibitors, primary screen, CHO cells, FluxOR thallium flux, B-score; FluxOR fluorescence; active compounds read low; B-score at 10 µM; hit rate 0.84% among 340,000; AID 602410, 2012;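 active means B-score under library mean minus 4 SD, starting fluorescence ratio at most library mean plus 5 SD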;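 further: more negative B-score means stronger inhibition of thallium flux through KCNK3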
Kir21 inh: inhibitors of mouse Kir2.1 inward-rectifier potassium channel; Inward rectifier potassium channel 2 (Mus musculus), P35561; B-score at 10 µM; HEK293-Kir2.1, FluxOR thallium flux fluorescence; active compounds read low; hit rate 0.85% among 310,000;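 active means fluorescence ratio B-score at or below minus 3 SD of library scores, with starting-brightness B-score within 2 SD, cut at about -4.2 in these data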;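 further: channel flux triggered by added potassium and thallium sulfate stimulus; B-score of peak minus minimum fluorescence over baseline after thallium stimulus; more negative B-score means stronger Kir2.1 block with less thallium influx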
hERG protect: hERG rescue from dofetilide block, primary screen, cell-based, CHO-hERG, FluxOR thallium flux, dofetilide IC70 | Voltage-gated inwardly rectifying potassium channel KCNH2 (Homo sapiens), Q12809 | dofetilide IC70 present | activation (rescue from dofetilide block), less the hit threshold, % at 10 µM | hit rate 0.51% among 310,000 | AID 1511, 2009;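 active means activation above the mean of controls blocked by dofetilide plus 5 SD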;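 further: thallium influx through hERG after potassium depolarization seen as dye fluorescence rise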
KCNQ1 pot: potentiators or activators of KCNQ1 channel, primary screen, cell-based, thallium flux, high-throughput; Potassium voltage-gated channel subfamily KQT member 1 (Homo sapiens), P51787; CHO-K1 KCNQ1, thallium flux FluxOR fluorescence; active compounds read high; B-score at 10 µM; hit rate 0.35% among 310,000; AID 2648, 2010;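 active means fluorescence ratio B-score, a plate-corrected score, at least three library SD, with initial intensity B-score within 5 SD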
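assay system = KCNQ1-transfected CHO-K1 cells | medium = assay buffer with matched DMSO | probe or stimulus = depolarizing K+/Tl+ stimulus, K2SO4 and Tl2SO4 each 12.5 mM in 5x stock | dosing = single dose | incubation = dye 90 min, compound 20 min, room temperature | detection = kinetic FluxOR fluorescence, 10 s baseline plus 110 s post-stimulus | evaluation = ratio B score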
KCNK9 inh conf: KCNK9 potassium channel inhibitors, confirmation, HEK293 cells, thallium flux, duplicate | shares compounds with KCNK9 block | FluxOR thallium flux fluorescence | inhibition, % at 10 µM | hit rate 43% among 4,900;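 active means thallium signal inhibited by more than 5 SD of the compound-free buffer control wells, on both duplicate plates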;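 further: 0% = assay buffer control wells without compound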
Kir21 sel: mouse Kir2.1 channel inhibition, confirmation, selectivity assay for KCNK9 modulator project, cell-based, HEK293, thallium flux; hit rate 4% among 4,900; Kir2.1 cells, FluxOR thallium flux fluorescence; shares compounds with KCNK9 block; inhibition, % at 10 µM;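 active means thallium signal drop more than 5 SD beyond the mean of the no-compound control wells, seen in both duplicate plates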;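 further: signal is fluorescence rise after thallium addition divided by baseline fluorescence; plate controls were assay buffer only for no effect and full block by chlorpromazine control for full effect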
HEK293 Tl ctr: thallium flux in non-induced HEK293 cells, confirmation, counter-screen for KCNK9 inhibitor project, cell-based, second counter screen, non-induced KCNK9-HEK293 | FluxOR thallium flux | shares compounds with KCNK9 block | AID 492997, 2010 | hit rate 40% among 4,900 | inhibition, % at 10 µM;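 active means thallium signal drop beyond 5 SD of the untreated control mean, on both duplicate plates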;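 further: plate controls were buffer only IC0 wells for no effect and SID17386958 at its maximal inhibitory level for full effect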
The depositor's hits bear a star.

How did COC(=O)[C@H](C(C)C)N(Cc1ccccc1)S(=O)(=O)CCN1CCCC1 do in these assays?
KCNK3 block: inactive

How did CC1CCN(c2ccccc2NC(=O)c2ccc(C#N)cc2F)CC1 do in these assays?
KCNQ1 block: inactive; KCNK9 block: inactive; KCNK3 block: inactive; Kir21 inh: -0.11; hERG protect: -8; KCNQ1 pot: inactive

Results for Cc1nn(-c2ccccc2)c(N)c1Sc1ccccc1[N+](=O)[O-] ?
KCNQ1 block: inactive; KCNK9 block: inactive; KCNK3 block: inactive; Kir21 inh: 0.14; hERG protect: -9; KCNQ1 pot: inactive

How did COc1ccc(NCc2nc3ccccc3n2CCOc2ccccc2)cc1 do in these assays?
KCNQ1 block: inactive; KCNK9 block: -11*; KCNK3 block: inactive; Kir21 inh: -4.5*; hERG protect: -5; KCNQ1 pot: inactive; KCNK9 inh conf: inactive; Kir21 sel: inactive; HEK293 Tl ctr: 33%*

How did CC(C(=O)NC1CCCC1)N(C(=O)c1ccc(-c2ccccc2)[nH]1)c1ccccc1F (stereo not drawn) do in these assays?
KCNQ1 block: 6*; KCNK9 block: inactive; KCNK3 block: inactive; Kir21 inh: -1.2; hERG protect: -19; KCNQ1 pot: inactive; KCNK9 inh conf: inactive; Kir21 sel: inactive; HEK293 Tl ctr: inactive

Results for COc1nc(SC)nc(Cl)c1Cc1ccc(OC(C)C)cc1 ?
KCNQ1 block: inactive; KCNK9 block: inactive; KCNK3 block: inactive; Kir21 inh: -0.22; hERG protect: -7; KCNQ1 pot: inactive; KCNK9 inh conf: inactive; Kir21 sel: inactive; HEK293 Tl ctr: 26%*

What do the screens show for `CN(Cc1ccc(Cl)s1)C(=O)CNC(=O)CNC(=O)c1ccc(Cl)cc1Cl`?
KCNK3 block: inactive

Results for COC(=O)/C(=C\c1ccc2c(c1)c1ccccc1n2C)NC(=O)c1ccccc1 ?
KCNQ1 block: inactive; KCNK9 block: -9.6*; KCNK3 block: inactive; Kir21 inh: -0.38; hERG protect: -9; KCNQ1 pot: inactive; KCNK9 inh conf: 36%*; Kir21 sel: inactive; HEK293 Tl ctr: inactive

How did CSc1nnnn1-c1c(C)cccc1C do in these assays?
KCNQ1 block: inactive; KCNK9 block: inactive; KCNK3 block: inactive; Kir21 inh: -0.32; hERG protect: -4; KCNQ1 pot: inactive

What do the screens show for `COC(=O)CSc1nc(SCc2ccccc2Cl)nc2c1CCCC2`?
KCNQ1 block: inactive; KCNK9 block: inactive; KCNK3 block: inactive; Kir21 inh: 0.13; hERG protect: -4; KCNQ1 pot: inactive; KCNK9 inh conf: inactive; Kir21 sel: inactive; HEK293 Tl ctr: inactive

Results for O=S(=O)(Nc1ccc(S(=O)(=O)N2CCOCC2)cc1)c1ccc(Br)cc1 ?
KCNQ1 block: inactive; KCNK9 block: inactive; KCNK3 block: inactive; Kir21 inh: -0.72; hERG protect: -4; KCNQ1 pot: inactive

Results for Cc1ccccc1-n1c(SCC(=O)c2c(N)n(C3CC3)c(=O)[nH]c2=O)nnc1N1CCOCC1 ?
KCNK3 block: inactive

What do the screens show for `COc1ccc(C(C(=O)NC2CCCC2)N(C(=O)c2csnn2)C2CCCC2)cc1` (stereo not drawn)?
KCNQ1 block: inactive; KCNK9 block: inactive; KCNK3 block: inactive; Kir21 inh: -1.8; hERG protect: -3; KCNQ1 pot: inactive

What do the screens show for `CC1(C)CC(NC(=O)c2c(N)no[n+]2[O-])CC(C)(C)N1`?
KCNQ1 block: inactive; KCNK9 block: inactive; KCNK3 block: inactive; Kir21 inh: 0.98; hERG protect: -11; KCNQ1 pot: inactive

Results for Cc1ccc(CNC(=O)c2ccc(N3CCC4(CC3)CC(c3ccccc3)=NO4)c([N+](=O)[O-])c2)cc1 ?
KCNQ1 block: inactive; KCNK9 block: inactive; KCNK3 block: inactive; Kir21 inh: -0.95; hERG protect: -13; KCNQ1 pot: inactive

How did C[C@H]1CN([C@@H](C)CO)C(=O)c2cccc(NC(=O)C3CC3)c2O[C@H]1CN(C)C(=O)Nc1ccc2c(c1)OCO2 do in these assays?
KCNK3 block: inactive

What do the screens show for `O=C(CNC(=O)c1ccccc1F)OC(C(=O)Nc1cc(C(F)(F)F)ccc1Cl)c1ccccc1` (stereo not drawn)?
KCNQ1 block: inactive; KCNK9 block: -11*; KCNK3 block: inactive; Kir21 inh: 1.5; hERG protect: -9; KCNQ1 pot: inactive; KCNK9 inh conf: inactive; Kir21 sel: inactive; HEK293 Tl ctr: 32%*

What do the screens show for `O=C(Nc1nccs1)C1CCN(S(=O)(=O)c2c(Cl)cccc2Cl)CC1`?
KCNQ1 block: inactive; KCNK9 block: -16*; KCNK3 block: inactive; Kir21 inh: -1.2; hERG protect: -8; KCNQ1 pot: inactive; KCNK9 inh conf: inactive; Kir21 sel: inactive; HEK293 Tl ctr: inactive

How did Cc1c(C(=O)Nc2ccc(-c3nnc4n3CCCCC4)cc2)oc2c1ccc1ccccc12 do in these assays?
KCNQ1 block: inactive; KCNK9 block: -12*; KCNK3 block: inactive; Kir21 inh: 1.8; hERG protect: -8; KCNQ1 pot: inactive; KCNK9 inh conf: inactive; Kir21 sel: inactive; HEK293 Tl ctr: 30%*

What do the screens show for `COCCN(Cc1ccccc1)C(=O)c1ccc(C(=O)c2ccccc2)cc1`?
KCNK3 block: inactive
